Assay results as given in ChEMBL document CHEMBL1123691, “Multisubstrate inhibitors of dopamine beta-hydroxylase. 2. Structure-activity relationships at the phenethylamine binding site” (J Med Chem, 1987).

Columns and labels:
[1] = biological target: T1, Dopamine beta-hydroxylase (Bos taurus, UniProt P15101)
T1 sequence (P15101 whole entry): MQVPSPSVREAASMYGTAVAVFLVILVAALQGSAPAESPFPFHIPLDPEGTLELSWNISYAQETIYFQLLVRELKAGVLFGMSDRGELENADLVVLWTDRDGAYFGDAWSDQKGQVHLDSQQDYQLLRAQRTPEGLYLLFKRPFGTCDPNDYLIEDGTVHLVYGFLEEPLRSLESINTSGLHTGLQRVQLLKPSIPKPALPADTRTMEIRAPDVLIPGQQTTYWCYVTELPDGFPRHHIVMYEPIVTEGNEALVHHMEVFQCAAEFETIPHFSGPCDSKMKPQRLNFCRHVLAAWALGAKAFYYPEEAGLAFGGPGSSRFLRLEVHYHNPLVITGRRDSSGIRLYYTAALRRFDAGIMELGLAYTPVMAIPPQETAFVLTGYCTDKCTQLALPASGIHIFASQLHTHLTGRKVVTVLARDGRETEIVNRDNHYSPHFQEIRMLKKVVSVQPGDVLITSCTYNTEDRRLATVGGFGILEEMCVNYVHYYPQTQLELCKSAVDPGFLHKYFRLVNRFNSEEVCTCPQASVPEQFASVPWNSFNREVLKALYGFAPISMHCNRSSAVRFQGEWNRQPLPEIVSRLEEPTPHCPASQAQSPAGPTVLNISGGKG

[2] = biological target: T1, Dopamine beta-hydroxylase; remark: listed apart in the source
[3] = biological target: T1, Dopamine beta-hydroxylase; experiment: Inhibitory Concentration against bovine Dopamine beta hydroxylase (DBH); Range is between (4.9-6.5)
[4] = biological target: T2, Dopamine beta-hydroxylase (Bos taurus) (UniProt P15101); experiment: Inhibitor dissociation constant vs. tyramine substrate against Dopamine beta hydroxylase at pH 4.5.
T2 sequence (whole entry): T1 sequence (P15101 whole entry)
Procedure, shortened: (§1)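 Homogeneous purified DBH with specific activity 25-42 units/mg, with tyramine as the varied substrate. The pH 4.5 condition is predominantly ordered: phenethylamine binds before oxygen. The pH 6.6 condition is random. Kis is from standard competitive/noncompetitive kinetic fits, reported as mean ± SEM.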

Rattus norvegicus [5] = experiment: Change in DA/NE (Dopamine/Norepinephrine) ratio after oral dosing (50 mg/kg); format: functional
Procedure, shortened: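 Adult male Okamoto-Aoki SHR given vehicle (5% PEG 400, 1% methocel) or suspended drug orally, two doses 18 h apart. Mesenteric arteries taken 2 h after second dose and homogenized in 0.4 M HClO4 with Na2S2O5 and EDTA at 0 °C. Supernatant incubated 60 min at 37 °C with rat liver COMT and [methyl-3H]-S-adenosylmethionine, pH 9.6 Tris; DA and NE measured.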

[6] = Partition coefficient (logP); format: physicochemical; settings: octanol/water
Procedure, shortened: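 Octanol/pH 7.4 phosphate buffer partitioning at four concentrations, with UV assay of each phase. D taken at infinite dilution by linear regression. pKa by titration in 2:1 MeOH-H2O.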

[7] = biological target: T2, Dopamine beta-hydroxylase (Bos taurus); experiment: Percent inhibition against bovine Dopamine beta hydroxylase (DBH) at 10E-4 M
Procedure, shortened: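 DBH activity measured in the presence of 10^-4 M compound; result expressed as percent inhibition.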

[8] = biological target: T1, Dopamine beta-hydroxylase; remark: listed apart in the source
[9] = biological target: T1, Dopamine beta-hydroxylase; remark: listed apart in the source
[10] = biological target: T1, Dopamine beta-hydroxylase; remark: listed apart in the source
[11] = biological target: T1, Dopamine beta-hydroxylase; remark: listed apart in the source
[12] = biological target: T1, Dopamine beta-hydroxylase; experiment: Inhibitory Concentration against bovine Dopamine beta hydroxylase (DBH); Range is between (21-37).
Rattus norvegicus [13] = experiment: Mean arterial blood pressure at 4 hr post drug at ip dose of 50 mg/kg for the indicated number of SHR (spontaneous hypertensive rats) relative to blood pressure before dosing; format: functional; settings: route intraperitoneal
Procedure, shortened: (§2)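 Male Okamoto-Aoki SHR, 16–18 weeks, 275-310 g. Femoral artery cannulated under methohexital (10 mg/kg iv), with 2 h recovery, unrestrained. Drug given ip in 20% DMF or po as suspension in 5% PEG 400/1% methocel. BP recorded every 0.5 h for 5–6 h. Mean arterial BP change at 4 h versus predose; mean ± SEM, n rats; vehicle controls run in parallel.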

[14] = biological target: T2, Dopamine beta-hydroxylase (Bos taurus); experiment: Inhibitor dissociation constant vs. tyramine substrate against Dopamine beta hydroxylase at pH 6.0
Procedure, shortened: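 Purified homogeneous DBH, specific activity 25-42 units/mg, assayed at pH 6.0 with tyramine as the varied substrate. Kis taken as slope inhibition constant from Cleland COMP/NONCOMP fits; mean ± SEM.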

[15] = biological target: T1, Dopamine beta-hydroxylase; experiment: Inhibitory Concentration against bovine Dopamine beta hydroxylase (DBH); Range is between (56-72).
[16] = biological target: T1, Dopamine beta-hydroxylase; remark: listed apart in the source
Rattus norvegicus [17] = experiment: Mean arterial blood pressure at 4 hr post drug at po dose of 50 mg/kg for the indicated number of SHR (spontaneous hypertensive rats) relative to blood pressure before dosing (expt. no. 13); format: functional; settings: dose 100 mg/kg, in the assay text read “100 mg/kg” for “50 mg/kg”
Procedure, shortened: as §2

Rattus norvegicus [18] = experiment: Mean arterial blood pressure at 4 hr post drug at po dose of 50 mg/kg for the indicated number of SHR (spontaneous hypertensive rats) relative to blood pressure before dosing (expt. no. 12); format: functional
Procedure, shortened: as §2

[19] = biological target: T1, Dopamine beta-hydroxylase; experiment: Inhibitory Concentration against bovine Dopamine beta hydroxylase (DBH); Range is between (7-38).
[20] = biological target: T1, Dopamine beta-hydroxylase; remark: listed apart in the source
[21] = biological target: T1, Dopamine beta-hydroxylase; experiment: […] against bovine Dopamine beta hydroxylase […]; Range is between (1.8-2.6).
[22] = biological target: T1, Dopamine beta-hydroxylase; experiment: […] against bovine Dopamine beta hydroxylase […]; Range is between (4.2-5.3).
[23] = biological target: T1, Dopamine beta-hydroxylase; experiment: Inhibitory Concentration against bovine Dopamine beta hydroxylase (DBH); Range is between (1.7-2.4)
[24] = biological target: T1, Dopamine beta-hydroxylase; experiment: Inhibitory Concentration against bovine Dopamine beta hydroxylase (DBH); Range is between (10-14).
[25] = biological target: T1, Dopamine beta-hydroxylase; remark: listed apart in the source
[26] = biological target: T1, Dopamine beta-hydroxylase; remark: listed apart in the source
[27] = biological target: T1, Dopamine beta-hydroxylase; remark: listed apart in the source
[28] = biological target: T1, Dopamine beta-hydroxylase; remark: listed apart in the source
Rattus norvegicus [29] = experiment: Mean arterial blood pressure at 4 hr post drug at ip dose of 100 mg/kg for the indicated number of SHR (spontaneous hypertensive rats) relative to blood pressure before dosing; format: functional; settings: route intraperitoneal
Procedure, shortened: as §2

[30] = biological target: T1, Dopamine beta-hydroxylase; remark: listed apart in the source
[31] = biological target: T1, Dopamine beta-hydroxylase; remark: listed apart in the source
[32] = biological target: T1, Dopamine beta-hydroxylase; remark: listed apart in the source
[33] = biological target: T1, Dopamine beta-hydroxylase; remark: listed apart in the source
[34] = biological target: T1, Dopamine beta-hydroxylase; remark: listed apart in the source
[35] = biological target: T2, Dopamine beta-hydroxylase (Bos taurus); experiment: Inhibitor dissociation constant vs. tyramine substrate against Dopamine beta hydroxylase at pH 6.6
Procedure, shortened: as §1

[36] = biological target: T1, Dopamine beta-hydroxylase; experiment: Inhibitory Concentration against bovine Dopamine beta hydroxylase (DBH); Range is between (0.060-0.0877).
[37] = biological target: T1, Dopamine beta-hydroxylase; experiment: Inhibitory Concentration against bovine Dopamine beta hydroxylase (DBH); Range is between (36-102)
[38] = biological target: T1, Dopamine beta-hydroxylase; experiment: Inhibitory Concentration against bovine Dopamine beta hydroxylase (DBH); Range is between (23-41).
[39] = biological target: T1, Dopamine beta-hydroxylase; remark: listed apart in the source
[40] = biological target: T1, Dopamine beta-hydroxylase; remark: listed apart in the source

With S=c1[nH]ccn1Cc1ccc(Cl)cc1 the IC50 [1] was 96 µM.

O=[N+]([O-])c1ccc(Cn2cc[nH]c2=S)cc1 gave an IC50 [2] of 53 µM.

With Fc1cccc(Cn2cc[nH]c2=S)c1 the IC50 [3] was 5.6 µM, the Kis [4] was 0.108 µM and the Increase (Rattus norvegicus [5]) was 364%. For the same compound, the logP [6] was 1.7.

COc1cc(Cl)c(Cn2cc[nH]c2=S)c(Cl)c1 showed an inhibition [7] of 32%.

Compound S=c1[nH]ccn1Cc1c(Cl)cccc1Cl has an inhibition [7] of 7%.

In the case of COc1c(F)cc(Cn2cc[nH]c2=S)cc1F, the IC50 [8] is reported as 36 µM.

Cc1cc(Cn2cc[nH]c2=S)ccc1O gave an IC50 [9] of 49 µM.

Compound O=C(O)c1ccc(Cn2ccnc2S)cc1 has an inhibition [7] of 1%.

COc1ccc(Cn2cc[nH]c2=S)cc1C(F)(F)F showed an inhibition [7] of 29%.

With COc1ccc(Cn2ccnc2S)cc1S(N)(=O)=O the inhibition [7] was 7%.

With COc1cccc(OC)c1Cn1cc[nH]c1=S the inhibition [7] was 10%.

Cc1ccccc1Cn1cc[nH]c1=S gave an inhibition [7] of 15%.

For S=c1[nH]ccn1Cc1cc(Cl)ccc1Cl, the IC50 [10] was 97 µM.

Work on COc1ccc(Cn2cc[nH]c2=S)cc1[N+](=O)[O-] yielded an IC50 [11] of 359 µM.

For S=c1[nH]ccn1Cc1ccc(Cl)c(Cl)c1, the IC50 [12] was 28 µM.

Oc1ccc(Cn2cc[nH]c2=S)cc1 gave a Decrease (Rattus norvegicus [13]) of 22 mmHg, an Increase (Rattus norvegicus [5]) of 92% and a logP [6] of 1.02.

For FC(F)(F)c1ccc(Cn2cc[nH]c2=S)cc1, the inhibition [7] was 25% and the Kis [14] was 9.04 µM.

Oc1c(F)c(F)c(Cn2cc[nH]c2=S)c(F)c1F showed an IC50 [15] of 62 µM.

S=c1[nH]ccn1Cc1cccc(Cl)c1Cl showed an IC50 [16] of 52 µM.

Fc1cc(F)cc(Cn2cc[nH]c2=S)c1 gave a Decrease (Rattus norvegicus [17]) of 28 mmHg, a Kis [4] of 0.041 µM and a Decrease (Rattus norvegicus [18]) of 22 mmHg. It also gave a Decrease (Rattus norvegicus [13]) of 50 mmHg, an Increase (Rattus norvegicus [5]) of 407% and a logP [6] of 1.98.

In the case of COc1ccc(Cn2cc[nH]c2=S)cc1C, the inhibition [7] is reported as 72%.

For S=c1[nH]ccn1Cc1ccc(Cl)cc1Cl, the IC50 [19] was 17 µM.

Compound COc1cccc(Cn2cc[nH]c2=S)c1 has an IC50 [20] of 157 µM.

In the case of S=c1[nH]ccn1CCCc1cc(Cl)cc(Cl)c1, the IC50 [21] is reported as 2.1 µM.

Work on Fc1cc(F)cc(CCCn2cc[nH]c2=S)c1 yielded an IC50 [22] of 4.7 µM.

For Oc1ccc(Cn2cc[nH]c2=S)cc1Cl, the IC50 [23] was 2 µM.

With COc1ccc(Cn2cc[nH]c2=S)cc1Br the inhibition [7] was 60%.

COc1ccccc1Cn1cc[nH]c1=S showed an inhibition [7] of 68%.

Compound OCc1ccc(Cn2ccnc2S)cc1 has an inhibition [7] of 6%.

With S=c1[nH]ccn1Cc1cccc(Cl)c1 the IC50 [24] was 12 µM.

COc1c(Cl)cc(Cn2cc[nH]c2=S)cc1Cl showed an IC50 [25] of 47 µM.

With S=c1[nH]ccn1Cc1c(Cl)cc(Cl)cc1Cl the IC50 [26] was 102 µM.

Oc1ccc(Cn2cc[nH]c2=S)cc1O showed an IC50 [27] of 2.2 µM.

In the case of Fc1ccc(Cn2cc[nH]c2=S)cc1, the IC50 [28] is reported as 47 µM.

Oc1ccc(Cn2cc[nH]c2=S)cc1F gave a Decrease (Rattus norvegicus [29]) of 32 mmHg, an IC50 [30] of 1.5 µM and an Increase (Rattus norvegicus [5]) of 78%. The logP [6] was 1.12.

For S=c1[nH]ccn1Cc1ccccc1Cl, the inhibition [7] was 14%.

Compound Oc1ccc(Cn2cc[nH]c2=S)cc1C(F)(F)F has an IC50 [31] of 121 µM.

S=c1[nH]ccn1Cc1cc(Cl)cc(Cl)c1 showed an Increase (Rattus norvegicus [5]) of 197%, a logP [6] of 1.78 and an IC50 [32] of 2.4 µM.

Oc1ccc(Cn2cc[nH]c2=S)cc1Br gave an IC50 [33] of 12 µM.

Compound S=c1[nH]ccn1Cc1ccccc1 has a Kis [14] of 0.83 µM.

In the case of Cc1ccc(Cn2cc[nH]c2=S)cc1, the inhibition [7] is reported as 34% and the Kis [14] is reported as 9.77 µM.

For Oc1cccc(Cn2cc[nH]c2=S)c1, the IC50 [34] was 148 µM.

Compound Oc1c(F)cc(Cn2cc[nH]c2=S)cc1F has a Kis [35] of 0.039 µM, a Kis [4] of 0.0057 µM and a Decrease (Rattus norvegicus [13]) of 36 mmHg. It also gave an IC50 [36] of 0.074 µM, an Increase (Rattus norvegicus [5]) of 165% and a logP [6] of 1.08.

With Oc1cc(Cl)c(Cn2cc[nH]c2=S)c(Cl)c1 the IC50 [37] was 75 µM.

O=[N+]([O-])c1cc(Cn2cc[nH]c2=S)ccc1O showed an IC50 [38] of 31 µM.

Oc1ccccc1Cn1cc[nH]c1=S showed an IC50 [39] of 580 µM.

Oc1c(Cl)cc(Cn2cc[nH]c2=S)cc1Cl showed an IC50 [40] of 0.68 µM, a Decrease (Rattus norvegicus [29]) of 28 mmHg and an Increase (Rattus norvegicus [5]) of 12%.

For COc1ccc(Cn2cc[nH]c2=S)cc1F, the inhibition [7] was 67%.

Work on Cc1cccc(C)c1Cn1cc[nH]c1=S yielded an inhibition [7] of 5%.

In the case of COc1ccc(Cn2cc[nH]c2=S)cc1OC, the inhibition [7] is reported as 15%.

For S=c1[nH]ccn1Cc1ccc(Br)cc1, the inhibition [7] was 43% and the Kis [14] was 3.42 µM.
